# High-throughput results (PubChem)
# Compounds with a hit are over-represented: about 2.6% of the library has one in this group of screens.
# PolyA inhibitor – blocks polyadenylation in yeast reporter cells | S. cerevisiae SKY197-pL101 polyadenylation reporter, beta-gal luminescence; efflux-impaired pdr1/pdr3 knockout yeast; score 100 = 6 SD above DMSO | activity score, % at 12 µM | 300,000 compounds, 0.02% hits | AID 1875;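 active = lowest replicate activity score at least 50, where 100 means six control SD above control mean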;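 also: yeast exposed to compound for 9 h at 30 °C; higher score means more reporter readthrough which indicates perturbed polyadenylation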
# AHR activator – activators of human aryl hydrocarbon receptor | P35869 | AHR-responsive luciferase reporter cells, luminescence | activation, % at 5 µM | 320,000 compounds, 2.5% hits; in the data active = activation above about 47%
# proCasp7 act – counter-screen: procaspase-7 (human) activation | P55210 | recombinant procaspase-7, Ac-DEVD-pNA absorbance 405 nm; D23A/D198A/D206A triple mutant, cannot self-cleave; scale: DMSO 0, 5 µM enzyme 100 | activation, % at 8.5 µM | 330,000 compounds, 0.093% hits;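 active = percent activation above the screen-wide mean plus 3 SD, cut at about 25% in these data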
# Target sequence (P55210 whole entry D23A/D198A/D206A): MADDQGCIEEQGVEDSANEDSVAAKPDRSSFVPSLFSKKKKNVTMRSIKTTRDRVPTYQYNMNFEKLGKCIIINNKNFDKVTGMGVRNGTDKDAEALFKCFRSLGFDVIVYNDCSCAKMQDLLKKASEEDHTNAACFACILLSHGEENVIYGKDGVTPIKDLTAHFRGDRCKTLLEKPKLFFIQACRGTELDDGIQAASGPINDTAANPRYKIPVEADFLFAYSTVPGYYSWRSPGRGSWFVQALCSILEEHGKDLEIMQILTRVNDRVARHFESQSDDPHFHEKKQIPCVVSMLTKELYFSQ
#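 System: Uncleavable procaspase-7 mutant enzyme; Amount: 2 µM procaspase-7 mutant as dispensed; Schedule: 1 h compound preincubation, 2 h substrate cleavage, 25 °C; Measured by: 405 nm absorbance of p-nitroaniline; Evaluation: percent activation from buffer-corrected 0–120 min absorbance change; Control set: low DMSO alone, high DMSO plus 5 µM PC-7.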
# procasp3 activ – activates human procaspase-3; recombinant procaspase-3 D3A, Ac-DEVD-pNA absorbance 405 nm; AID 463141; 330,000 compounds, 0.11% hits; P42574; activation, % at 8.5 µM;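 active = activation above the mean of all tested compounds plus 3 SD, cut at about 21% in these data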
# Target sequence (P42574 whole entry D9A/D28A/D175A): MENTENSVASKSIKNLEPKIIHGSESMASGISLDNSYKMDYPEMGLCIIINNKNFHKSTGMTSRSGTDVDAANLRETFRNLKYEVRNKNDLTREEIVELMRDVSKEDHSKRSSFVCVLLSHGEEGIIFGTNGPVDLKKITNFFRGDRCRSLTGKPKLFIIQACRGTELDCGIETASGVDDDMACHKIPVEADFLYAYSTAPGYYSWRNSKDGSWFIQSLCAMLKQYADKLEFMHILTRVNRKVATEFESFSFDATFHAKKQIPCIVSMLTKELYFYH
#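 System: Procaspase-3 D3A mutant. Medium: Zinc-free 300 mM NaCl, 50 mM HEPES, 0.01% Triton X-100. Schedule: 1 h preincubation plus 2 h reaction at 25 °C. Measured by: 405 nm absorbance of p-nitroaniline, reads at 0 and 120 min. Read-out: percent activation relative to control range.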
# Numbers stand for hits; 0 = inactive; - = no result shown.
SMILES,PolyA inhibitor,AHR activator,proCasp7 act,procasp3 activ
CCc1ccccc1NC(=O)c1cnc2scc(C)n2c1=O,0,0,0,0
CC(C)C(=O)Nc1cccc(NC(=S)NC(=O)c2cccs2)c1,0,47.9,0,0
COc1ccc(C(=O)Nc2ccccc2C(=O)Nc2ccncc2)cc1,0,61,0,0
FC(F)(F)c1cccc(-n2cc(-c3ccccc3)[nH]c2=S)c1,0,61,0,0
COc1ccc(-c2n[nH]c(=S)n2/N=C/c2cccn2C)cc1,0,69.7,0,0
Cc1onc(-c2ccc3c(c2)OCO3)c1-c1ccc2[nH]ccc2c1,0,0,0,0
Cc1ccsc1/C=N/n1c(-c2cccnc2)n[nH]c1=S,0,60.2,0,0
C=CCn1cnc2c(nnn2-c2ccc(Cl)cc2)c1=O,0,84,0,0
Cc1ccc(-n2c(=O)[nH]c3c(C(N)=O)nc(C(C)C)nc32)cc1,0,0,0,0
CS(=O)c1ccc(-n2c(=O)n(Cc3ccccc3)c(=O)c3[nH]cnc32)cc1 (stereo not drawn),0,0,0,0
Fc1ccc2cc(-c3ccsc3)ncc2c1,-,51,0,0
COc1ccc(CCNC(=O)c2ccccc2SC)cc1,0,0,0,0
O=C(COC(=O)c1cc[n+]([O-])cc1)Nc1ccc([N+](=O)[O-])cc1Cl,0,0,0,0
COc1ccc(/C=C/c2nc(-c3ccccc3)cc(=O)[nH]2)cc1,0,76.2,0,0
COc1ccc(CCNC(=O)COc2cc(O)c3c(c2)OC(C)(C)CC3=O)cc1OC,0,0,0,0
O=C1c2ccccc2C(=O)C1c1nccc2ccccc12,0,51,0,0
O=C(Nc1ccccc1Cl)c1cccc(NC(=O)C2CCCC2)c1,0,0,0,0
N#CC1=C(N)SC(N)=C(C#N)C1c1ccnc2ccccc12,0,0,0,0
Cc1ccc(C(=O)N/N=C\c2cc3c(cc2Br)OCO3)s1,0,47,0,0
CCn1c(SCC(=O)N2CCN(c3ccccc3)CC2)nc2c([nH]c3ccccc32)c1=O,0,54,0,0
O=C(Nc1ccnn1C1CCN(C(=O)c2cccc(Cl)c2)CC1)C1CC1,0,0,0,0
CCN(c1ccccc1)S(=O)(=O)c1cc(NC(=O)CN2CCN(C)CC2)ccc1Cl,-,0,0,0
N=c1oc2ccc(Br)cc2cc1C(=O)NC1CCCCCC1,0,0,0,0
COc1ccc(C(C)=O)cc1CC(=O)Nc1cccc(S(=O)(=O)N2CCOCC2)c1,-,0,0,0
COc1ccc2[nH]c(=O)c(CN(CCc3ccccc3)C(C)=O)cc2c1,0,0,0,0
SMILES,PolyA inhibitor,AHR activator,proCasp7 act,procasp3 activ
CC(=O)N(CCc1ccccc1)Cc1cc2cc(C)ccc2[nH]c1=O,0,54,0,0
CCOc1cc(/C=C2\N=C(SC(C)C(N)=O)N(c3ccc(OC(F)F)cc3)C2=O)ccc1O (stereo not drawn),157,0,0,0
S=C(Nc1ccccc1Cl)Nc1ccc(Cl)cc1Cl,0,0,0,0
CCc1ccccc1NC(=O)Nc1cc(F)ccc1F,0,0,0,0
CC(C)c1ccc2oc(-c3cc(N)ccc3O)nc2c1,0,69.6,0,0
COc1cccc(OC)c1C(=O)Nc1nc2ccc(S(C)(=O)=O)cc2s1,0,0,0,0
CN(C)CCN(C(=O)/C=C/c1cccs1)c1nc2c(F)cc(F)cc2s1,0,66,0,0
COc1ccc(Cl)cc1Nc1nc(C)cc(C)c1C(N)=O,0,59.5,0,0
Cc1ccc(C)c(S(=O)(=O)N2CCN(C(=O)CCNS(=O)(=O)c3ccccc3)CC2)c1,0,0,0,0
CCOC(=O)c1ccccc1NC(=O)COC(=O)CSC(C)C(=O)Nc1cc(C)on1 (stereo not drawn),0,0,0,0
Cc1c(NS(=O)(=O)c2cccc(C(=O)OCC(=O)N(C)C3CCCCC3)c2)c(=O)n(-c2ccccc2)n1C,0,0,0,0
CCOC(=O)c1c(S(=O)(=O)NCC(=O)N2CCN(c3ccccc3)CC2)c(C)n(C)c1C,0,0,0,0
CCOC(=O)N1CCN(C(=O)c2ccc3c(c2)NC(=O)/C(=C\c2cccc(C)c2)S3)CC1,0,0,0,0
Cc1ccc2nc(CCc3ccc(N)cc3)[nH]c2c1,0,52,0,0
C=CCN(CC=C)C(=O)c1ccccc1NC(=O)c1ccccc1C,0,56,0,0
COc1cc(N2CCCC2)c(OC)cc1/C=C(/C#N)c1cccc(F)c1,0,69,0,0
O=C(N/N=C/c1cc(O)ccc1Br)c1cccnc1,0,0,0,0
O=C(Nc1nc2ccccc2s1)c1ccc(F)cc1,0,0,0,0
COc1cc(C(=O)N(C)CCOc2ccccc2)ccc1OCC(=O)Nc1cccc(C(F)(F)F)c1,0,0,0,0
Cc1ccccc1-c1cn(-c2ccccc2)c(=S)[nH]1,0,0,0,0
CCOc1ccccc1NC(=O)c1cc(SC)ccc1Cl,0,72,0,0
COCCOC(=O)C1=C(C)NC2=C(C(=O)CC(c3cccs3)C2)C1c1ccsc1 (stereo not drawn),0,50,0,0
O=C1N=c2ccccc2=C1c1sc(=O)[nH]c1O,0,0,0,0
Cc1ccc(NCC(=O)N=Nc2c(O)n(C)c3ccccc23)cc1,0,49,0,0
N#CC12C(N)=NC3(OCCO3)C1(C#N)C1=C(CCC1)NC2c1ccccc1 (stereo not drawn),0,0,0,0
SMILES,PolyA inhibitor,AHR activator,proCasp7 act,procasp3 activ
N/C(=N\OC(=O)Nc1ccc(Cl)cc1)c1ncc(C(F)(F)F)cc1Cl,0,0,0,0
Cc1ccccc1C(=O)N1CCCC(N2CCN(Cc3ccc4c(c3)OCO4)CC2)C1 (stereo not drawn),0,0,0,0
O=c1oc2ccccc2c(Nc2ccccc2O)c1[N+](=O)[O-],0,0,0,0
COc1ccc(S(=O)(=O)Nc2cc3c4c(oc3c3ccccc23)CCCC4=O)cc1,0,48,0,0
Cc1ccc(-c2nc(SCC(=O)NCC3CCCO3)c(-c3ccc(C)cc3)[nH]2)cc1 (stereo not drawn),0,54,0,0
CCN(CC)C(=O)c1cc(-c2ccc3c(c2)OCO3)on1,0,73.0,0,0
COc1ccccc1NC(=O)OC(C)c1ccc(Cl)cc1 (stereo not drawn),0,75.4,0,0
Nc1ccc2c3c(cccc13)CC2,0,55,0,0
CCOc1ccc(N=C2NC(=O)S/C2=C\c2ccc(N(C)C)cc2)cc1,0,62,0,0
COc1ccc(-c2cccc(NC(=O)COc3ccc(Cl)cc3)c2)nn1,80.9,0,0,0
Cc1nnc(C)n1/N=C/c1ccc(O)cc1,0,0,0,0
CCn1c(CC(=O)Nc2ccccc2F)nnc1SCC(=O)Nc1nncs1,0,0,0,0
COCCN1CCc2c(C)nc3c(-c4ccc(OC)c(OC)c4)cnn3c21,0,48.6,0,0
